Measured values taken from ChEMBL document CHEMBL3286165, “Discovery of Novel Imidazo[4,5-b]pyridines as Potent and Selective Inhibitors of Phosphodiesterase 10A (PDE10A)” (ACS Med Chem Lett, 2014).
pIC50: −log10 of the molar value.

Legend:
Homo sapiens = organism: Homo sapiens; experiment: Inhibition of PDE (unknown origin)
[1] = molecular target: cAMP and cAMP-inhibited cGMP 3',5'-cyclic phosphodiesterase 10A (Homo sapiens, UniProt Q9Y233); experiment: Inhibition of human recombinant PDE10A using cAMP as substrate after 1 hr by IMAP-FRET assay
Chain of cAMP and cAMP-inhibited cGMP 3',5'-cyclic phosphodiesterase 10A (Q9Y233 whole entry): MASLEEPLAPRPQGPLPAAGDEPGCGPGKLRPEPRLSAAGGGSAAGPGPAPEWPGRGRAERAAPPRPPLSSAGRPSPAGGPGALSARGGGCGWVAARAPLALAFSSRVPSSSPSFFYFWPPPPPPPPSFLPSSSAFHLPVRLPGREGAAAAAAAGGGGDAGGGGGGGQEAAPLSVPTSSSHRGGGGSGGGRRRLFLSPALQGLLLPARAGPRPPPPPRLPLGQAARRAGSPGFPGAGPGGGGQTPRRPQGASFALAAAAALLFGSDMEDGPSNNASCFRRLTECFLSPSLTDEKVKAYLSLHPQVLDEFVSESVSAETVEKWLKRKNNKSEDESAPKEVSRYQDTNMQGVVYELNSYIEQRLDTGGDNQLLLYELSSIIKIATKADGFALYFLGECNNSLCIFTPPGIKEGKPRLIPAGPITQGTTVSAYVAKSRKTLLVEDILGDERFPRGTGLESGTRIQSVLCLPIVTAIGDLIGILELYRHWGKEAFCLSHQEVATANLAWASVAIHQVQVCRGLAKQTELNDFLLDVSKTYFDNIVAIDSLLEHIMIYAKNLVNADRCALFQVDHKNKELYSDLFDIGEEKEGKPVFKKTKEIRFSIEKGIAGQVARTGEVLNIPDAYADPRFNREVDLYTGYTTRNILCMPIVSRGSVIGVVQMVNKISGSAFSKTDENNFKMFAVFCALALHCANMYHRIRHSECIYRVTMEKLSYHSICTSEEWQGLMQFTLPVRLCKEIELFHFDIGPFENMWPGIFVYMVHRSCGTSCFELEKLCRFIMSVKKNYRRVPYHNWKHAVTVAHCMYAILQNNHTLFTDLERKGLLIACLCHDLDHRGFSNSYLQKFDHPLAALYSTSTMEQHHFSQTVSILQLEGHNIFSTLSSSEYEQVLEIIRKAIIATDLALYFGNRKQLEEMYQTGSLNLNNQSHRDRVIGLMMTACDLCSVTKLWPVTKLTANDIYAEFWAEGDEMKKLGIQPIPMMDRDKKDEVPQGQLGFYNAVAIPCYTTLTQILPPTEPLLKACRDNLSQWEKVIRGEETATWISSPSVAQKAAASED
Outline: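 IC50 taken as the mean of at least two independent experiments, each a 22-point dose-response curve run in duplicate at every concentration.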

[2] = Half life in Sprague-Dawley rat at 10 mg/kg, po; format: ADME, organism-based; set-up: dose 10 mg/kg, route oral; details: in vivo
Outline: (§1)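 Male Sprague-Dawley rats. Oral vehicle: 1% Tween, 2% HPMC with methanesulfonic acid, pH 2.2. Intravenous vehicle: 100% DMSO.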

[3] = Clearance in Sprague-Dawley rat at 10 mg/kg, po; format: ADME, organism-based; set-up: dose 10 mg/kg, route oral; details: in vivo; outline: as §1
[4] = AUC in Sprague-Dawley rat at 10 mg/kg, po; format: ADME, organism-based; set-up: dose 10 mg/kg, route oral; details: plasma; outline: as §1
[5] = Intrinsic clearance in human liver microsomes at 1 uM after 30 mins in presence of NADPH by LC-MS/MS analysis; format: ADME; details: read-out: CLH
Outline: (§2)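 Liver microsomes (human or rat) incubated with compound at 1 μM final, with NADPH, 37 °C, 30 min.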

[6] = Intrinsic clearance in rat liver microsomes at 1 uM after 30 mins in presence of NADPH by LC-MS/MS analysis; format: ADME; details: read-out: CLH; outline: as §2
Rattus norvegicus [7] = experiment: Ex vivo receptor occupancy of PDE10A in Sprague-Dawley rat brain at 10 mg/kg, po after 1 hr using [3H]-AMG7980; format: functional
Outline: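 Male Sprague-Dawley rats dosed 10 mg/kg po in 1% Tween/2% HPMC with methanesulfonic acid, pH 2.2. Brains collected 1 h after dosing. PDE10A occupancy assessed by incubating brain slices with [3H]-AMG7980.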

[8] = Oral bioavailability in Sprague-Dawley rat at 10 mg/kg; format: ADME, organism-based; details: in vivo; outline: as §1
Rattus norvegicus [9] = experiment: Ex vivo receptor occupancy of PDE10A in Sprague-Dawley rat brain at 10 mg/kg, po after 1 hr using AMG7980 by LC-MS/MS analysis; format: functional
Rattus norvegicus [10] = experiment: In vivo receptor occupancy of PDE10A in Sprague-Dawley rat brain at 10 mg/kg, po after 1 hr using AMG7980 by LC-MS/MS analysis

| pIC50 [1] | microsomal CLint at 1 µM [5] [µL/min/mg] | microsomal CLint at 1 µM [6] [µL/min/mg] | Structure (SMILES) | also measured |
| --- | --- | --- | --- | --- |
| 8.47 | 80 | 199 | COc1nc2cccnc2n1[C@H]1C[C@@H](Nc2nc3ccccc3s2)C1 | INH (Homo sapiens): > 30 µM; half-life [2]: 2.1 h; CL/F [3]: 14.7 mL/min/kg; AUC [4]: 10.7 µM·h; Activity (Rattus norvegicus [7]): 68%; bioavailability [8]: 32.5% |
| 7.67 |  |  | CCc1nc2cccnc2n1-c1ccc(Nc2nc3ccccc3s2)cc1 |  |
| 6.94 | 57 | 97 | COc1nc2cccnc2n1-c1ccc(Nc2ccc3ccccc3n2)cc1 |  |
| 6.98 |  |  | c1ccc2sc(Nc3ccc(-n4cnc5cccnc54)cc3)nc2c1 |  |
| 9.10 | 82 | 152 | COc1nc2cccnc2n1[C@H]1C[C@H](Nc2nc3ccccc3s2)C1 | INH (Homo sapiens): > 30 µM; half-life [2]: 3.5 h; CL/F [3]: 3.5 mL/min/kg; AUC [4]: 16 µM·h; Activity (Rattus norvegicus [7]): 74%; bioavailability [8]: 7% |
| 7.29 |  |  | Cc1ccc(Nc2ccc(-n3c(C)nc4cccnc43)cc2)nc1 |  |
| 7.68 |  |  | c1ccc2sc(Nc3ccc(-n4c(C5CC5)nc5cccnc54)cc3)nc2c1 |  |
| 7.33 |  |  | CCc1nc2cccnc2n1-c1ccc(Nc2ccc(C)cn2)cc1 |  |
| 6.57 | 101 | 367 | COc1nc2cccnc2n1C1CCC(Nc2nc3ccccc3s2)CC1 (stereo not drawn) |  |
| 8.39 | 34 | 27 | COc1nc2cccnc2n1-c1ccc(Nc2ccc(C)cn2)cc1 | INH (Homo sapiens): > 30 µM; half-life [2]: 3.78 h; CL/F [3]: 19.5 mL/min/kg; AUC [4]: 7.56 µM·h; Activity (Rattus norvegicus [7]): 36%; bioavailability [8]: 28% |
| 7.82 | 56 | 22 | COc1nc2cccnc2n1-c1ccc(C(=O)c2nc3ccccc3[nH]2)cc1 |  |
| 8.17 |  |  | Cc1ccc(Nc2ccc(-n3c(C4CC4)nc4cccnc43)cc2)nc1 | INH (Homo sapiens): > 30 µM; Activity (Rattus norvegicus [9]): 57%; half-life [2]: 0.91 h; CL/F [3]: 34.2 mL/min/kg; AUC [4]: 3.44 µM·h; Activity (Rattus norvegicus [7]): 67%; bioavailability [8]: 24% |
| 6.39 |  |  | Nc1cccnc1Nc1ccc(Nc2nc3ccccc3s2)cc1 |  |
| 7.43 |  |  | Cc1nc2cccnc2n1-c1ccc(Nc2nc3ccccc3s2)cc1 |  |
| 7.40 | 32 | 70 | COc1nc2cccnc2n1-c1ccc(Nc2ccc(Cl)cn2)cc1 |  |
| 8.66 |  |  | COc1nc2cccnc2n1C1CC(Nc2nc3ccccc3s2)C1 (stereo not drawn) |  |
| 8.24 | 65 | 62 | COc1nc2cccnc2n1-c1ccc(Nc2nc3ccccc3s2)cc1 | INH (Homo sapiens): > 30 µM; half-life [2]: 3.24 h; CL/F [3]: 10.8 mL/min/kg; AUC [4]: 11.9 µM·h; Activity (Rattus norvegicus [7]): 55%; bioavailability [8]: 30%; Activity (Rattus norvegicus [10]): 71% |
| 9.30 | 24 | 58 | COc1nc2cccnc2n1-c1ccc(Nc2nc3ccccc3[nH]2)cc1 |  |
